Assay results from ChEMBL document CHEMBL1146683, “Antiproliferative activity of various flavonoids and related compounds: additive effect of interferon-alpha2b” (Bioorg Med Chem Lett, 2004).
Active and inactive are the calls of the source. The calls are words filed in the database; no cut-off is given here.

Test system: WISH
Test: In vitro inhibitory activity against the growth of WISH cell derived from human cervical carcinoma was determined; Inactive
Assay type: functional, cell-based

Row | SMILES | inhibition | NA
1 | O=c1cc(-c2ccccc2)oc2ccc([N+](=O)[O-])cc12 | inactive | –
2 | O=c1cc(-c2ccccc2)oc2ccccc12 | – | inactive
3 | O=C(O)/C=C/c1ccc(O)c(O)c1 | – | inactive

Test system: WISH
Test: In vitro inhibitory activity against the growth of WISH cell derived from human cervical carcinoma was determined; slight effect
Assay type: functional, cell-based

Row | SMILES | inhibition
4 | O=c1cc(-c2ccccc2)oc2ccc3ccccc3c12 | Weak activity
5 | O=c1cc(-c2ccc(O)cc2)oc2cc(O)cc(O)c12 | Weak activity
6 | O=c1c(O)c(-c2ccc(O)c(O)c2)oc2cc(O)cc(O)c12 | Weak activity
7 | O=c1cc(-c2ccccc2)oc2c1ccc1ccccc12 | Weak activity
8 | COc1cc(OC)c2c(=O)cc(-c3ccccc3)oc2c1 | slight effect
9 | O=c1cc(-c2ccccc2)oc2cc(O)cc(O)c12 | Weak activity
10 | O=C(O)/C=C/c1ccccc1 | slight effect

Test system: WISH
Test: In vitro inhibitory activity against the growth of WISH cell derived from human cervical carcinoma was determined; slight reduction in cell growth
Assay type: functional, cell-based

Row | SMILES | inhibition
11 | O=C1CC(c2ccccc2)Oc2ccccc21 (stereo not drawn) | Weak activity

Test system: WISH
Test: (§1) In vitro inhibitory activity against the growth of WISH cell derived from human cervical carcinoma was determined
Assay type: functional
How it was run: (§2)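 WISH cells (HeLa-derived; grown in MEM with 10% FBS, 2 mM L-glutamine and antibiotics), 10,000 per well. Cells exposed 72 h at 37 °C to a concentration series of compound given in DMSO/ethanol (1:10), with controls solvent-matched. Total cell number read colorimetrically as hexosaminidase level. IC50, the molar concentration giving 50% growth inhibition, was taken from dose–response curves.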

Row | SMILES | Inhibition
12 | CCOC(=O)/C=C/c1ccc(O)c(O)c1 [ETHYL CAFFEATE] | 50%
13 | CCCCOC(=O)/C=C/c1ccc(O)c(O)c1 [BUTYL CAFFEATE] | ~70%
14 | O=c1cc(-c2ccccc2[N+](=O)[O-])oc2ccccc12 | ~70%
15 | O=c1cc(-c2ccccc2[N+](=O)[O-])oc2ccc([N+](=O)[O-])cc12 | ~70%

Test system: WISH
Test: as §1
Assay type: functional, cell-based
How it was run: as §2

Row | SMILES | IC50
16 | CCCCOC(=O)/C=C/c1ccc(O)c(O)c1 [BUTYL CAFFEATE] | ~3000 nM
17 | O=c1cc(-c2ccccc2[N+](=O)[O-])oc2ccccc12 | ~3000 nM
18 | O=c1cc(-c2ccccc2[N+](=O)[O-])oc2ccc([N+](=O)[O-])cc12 | ~3000 nM
